Bioassay records from PubChem.
Yeast lifespan up = compounds extending yeast replicative lifespan, primary screen, S. cerevisiae, OD615; actives 0.68% (n = 130,000); S. cerevisiae growth with nicotinamide; deaD strain in restrictive glucose medium; inhibition of the nicotinamide effect, % at 10 µM; AID 775, 2007;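 active = inhibition above a set limit, placed 3 SD over the median of all compounds, cut at about 26% in these data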
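Buffer or medium: CSMM-D glucose medium, restrictive; test system: modified budding yeast, DeaD strain; compound: single dose 10 µM compound, 0.25% DMSO; schedule: culture preincubation 4 h, compound exposure 48 h, both 30 °C; detection: optical density (absorbance) at 615 nm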
Phagocyt inh = inhibitors of macrophage phagocytosis, primary screen, imaging, J774A.1 cells, IgG beads; AID 1029, 2008; J774A.1 macrophage IgG-bead phagocytosis; inhibition, % at 5 µM; actives 0.07% (n = 110,000);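 active = inhibition above the mean of the plate negative controls plus 5 SD, cut at about 13% in these data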;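 note: phagocytic index as fraction of beads internalized from green versus red external bead signal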
BB579 growth dn = growth inhibitors of yeast BB579 in restrictive medium, primary screen, yeast lifespan-shortening project, S. cerevisiae; OD615, 48 h; inhibition, % at 10 µM; actives 0.51% (n = 140,000); AID 804, 2007;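 active = inhibition above a set limit, 3 SD over the mean compound inhibition, cut at about 44% in these data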
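System: DeaD yeast strain BB579; buffer or medium: CSMM-D dextrose restrictive medium; technique: OD at 615 nm; schedule: 4 h cell preincubation, 48 h compound exposure, 30 °C humidified; doses: single 10 µM dose; controls: amphotericin B 10 µg/mL, positive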
RAM network inh = inhibitors of the yeast RAM network, primary screen, dse1pr::URA3 reporter, 5-FOA selection. actives 1.8% (n = 190,000). S. cerevisiae dse1pr::URA3 reporter, 5-FOA growth OD615, 2 d; analog-sensitive cbk1-as2 kinase mutant strain. inhibition, % at 50 µM;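 active = inhibition above a set limit, 3 SD over mean compound inhibition, cut at about 8.4% in these data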;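 note: inhibition rescues growth on 5-FOA so higher OD means more RAM inhibition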
A number is an active result; i = inactive; nt = not tested or not shown. Hits are enriched below; roughly 2.7% of the tested compounds scored in any of these assays.

SMILES	Yeast lifespan up	Phagocyt inh	BB579 growth dn	RAM network inh
COC(=O)c1c(NC(=O)C2CC2)sc(C(=O)Nc2ccccc2)c1C	nt	nt	nt	i
O=C(CSc1nnc2ccc(-c3ccc(F)cc3)nn12)N1CCCC1	nt	nt	nt	i
c1ccc(Oc2cc(-c3ccccc3)nc(-c3ccccc3)n2)cc1	i	i	i	10.0
CC(C)CC(C(=O)NCc1ccccn1)N1C(=O)c2ccccc2C1=O (configuration not stated)	i	nt	i	i
COc1ccc(CN2C(=O)N(c3ccc(OC)cc3)C(=O)C2CC(=O)Nc2ccccc2)cc1 (configuration not stated)	nt	nt	nt	9.5
CCOC(=O)c1c(NC(=O)CSc2nnc(C)s2)sc2c1CCC(C)C2 (configuration not stated)	nt	nt	i	8.9
Cc1cccc2c1N(CCCOc1ccc(C(C)(C)C)cc1)C(=O)C2=O	i	nt	i	11
COc1ccc(C2=CC(=O)N(Nc3ccccc3)C2=O)cc1	nt	nt	nt	i
C=CCN(CC=C)C(=O)c1ccc(OC2CCN(S(=O)(=O)N(C)C)CC2)cc1	nt	nt	nt	i
O=C(CCNS(=O)(=O)c1c(Cl)cccc1Cl)OCC(=O)c1ccccc1	i	i	i	i
Cc1c(Cl)c([N+](=O)[O-])nn1CCCC(=O)Nc1c(C)n(C)n(-c2ccccc2)c1=O	nt	nt	nt	i
CCS(=O)(=O)N1CCC(c2nc(-c3ccc(C)cc3)no2)CC1	60	i	i	i
COc1ccccc1NC(=O)NCCN1C(=O)C2C3C=CC(C3)C2C1=O (configuration not stated)	i	i	i	i
COc1cc(NC(c2ccccc2)c2ccccc2)cc(OC)c1OC	nt	nt	nt	8.4
CC(C)C(C(=O)OCC(=O)c1ccccc1)N1C(=O)C2C3C=CC(C3)C2C1=O (configuration not stated)	nt	nt	nt	i
O=C(O)c1ccc(SCc2cnc(Cl)s2)cc1	i	nt	97	i
COc1ccc(CCN2C(=O)CC(NNc3ccc([N+](=O)[O-])cc3)C2=O)cc1OC (configuration not stated)	nt	nt	nt	i
CSc1ccccc1-c1nnc(-c2ccccc2)o1	i	i	i	i
CN(c1cccc(NC(=O)CN(c2ccc(Cl)c(Cl)c2)S(=O)(=O)c2ccccc2)c1)S(C)(=O)=O	28.6	nt	i	9.7
CCOC(=O)c1ccccc1N1C(=O)CSC1=S	37	i	i	i
CCCc1cc(=O)[nH]c(SCC(=O)Nc2ccc(C)cc2)n1	nt	nt	nt	8.5
Cc1nc2ccccc2n1-c1ccccc1	54	i	i	i
O=C1CC(C2CCCO2)C(=O)N1Cc1ccccc1 (configuration not stated)	i	69.1	i	i
CCCCC(=O)Nc1ccc(NC(=O)c2ccc([N+](=O)[O-])cc2)cc1OC	i	i	i	9.1
CC(C)NS(=O)(=O)c1ccc(OCC(=O)Nc2ccc(F)cc2F)cc1	49	i	i	i
SMILES	Yeast lifespan up	Phagocyt inh	BB579 growth dn	RAM network inh
CCOC(=O)c1c(NC(=O)COC)sc(C)c1C	nt	nt	i	i
Cc1ccc(/C=N/NC(=O)c2ccc(C(=O)N/N=C/c3ccc(C)s3)o2)s1	i	nt	i	10.3
CCCc1nc2ccc(NC(=O)NCCC(=O)OCC)cc2c(=O)n1Cc1ccc(Cl)cc1	nt	nt	i	i
O=c1cc(/N=C/c2coc3c(ccc4ccccc43)c2=O)[nH]c(=S)[nH]1	i	i	i	11
O=C(Nc1ccc(OC(F)F)cc1)Nc1cccc(C(F)(F)F)c1	i	i	i	i
COc1ccc(NC(=O)c2ccc(-c3ccccc3Cl)o2)cc1	i	nt	i	8.7
Cc1cccc(Nc2nnc(SCC(=O)NCc3cccs3)s2)c1	nt	nt	nt	8.5
CCOC(=O)c1c(C)[nH]c(C(=O)COC(=O)CCSc2ccccc2)c1C	i	i	i	9.5
COc1ccc(-n2c(COc3ccc(Cl)cc3)nnc2SCc2ccc(C#N)cc2)cc1	i	i	i	i
CC1CCN(c2oc(Cc3cccc4ccccc34)nc2C#N)CC1	i	i	i	10.1
COc1ccc(OC)c(NC(=O)c2ccc(NS(=O)(=O)c3c(C)noc3C)cc2)c1	i	i	i	i
O=C(CCCCCCCC(=O)c1ccccc1)c1ccccc1	nt	nt	nt	i
CCCOc1ccc(C(=O)CCNc2cccc(Cl)c2)cc1	nt	nt	nt	9.8
N#Cc1nc(Cc2cccc3ccccc23)oc1N1CCOCC1	i	i	i	i
COC(=O)c1sc2ncccc2c1OCc1cccc(Cl)c1	i	i	i	9.6
COCCn1c(C)cc(C(=O)CSc2cc(C)c3ccc(OC)cc3n2)c1C	i	i	i	i
CSCCC(NS(=O)(=O)c1ccc(Cl)cc1)C(=O)OCc1cccc(Cl)c1 (configuration not stated)	i	i	i	8.5
